Data: article PMC3573876 (The Journal of antibiotics, 2012)

What was measured:
[1] = tested on: activated p65 subunits of NF-κB in the nucleus of HeLa cells; assay: ELISA based NF-κB p65 inhibitory assay; assay type: cell-based, human; conditions: for IC50: read-out: NF-κB inhibitory activity IC50 values, p65 binding, HeLa cells, ELISA
EGFR tyrosine kinase = EGFR tyrosine kinase (Homo sapiens, UniProt P00533); assay: EGFR enzymatic assay; assay type: biochemical; conditions: read-out: EGFR inhibition IC50; luminescence kinase assay
Chain of EGFR tyrosine kinase (P00533 25-1210): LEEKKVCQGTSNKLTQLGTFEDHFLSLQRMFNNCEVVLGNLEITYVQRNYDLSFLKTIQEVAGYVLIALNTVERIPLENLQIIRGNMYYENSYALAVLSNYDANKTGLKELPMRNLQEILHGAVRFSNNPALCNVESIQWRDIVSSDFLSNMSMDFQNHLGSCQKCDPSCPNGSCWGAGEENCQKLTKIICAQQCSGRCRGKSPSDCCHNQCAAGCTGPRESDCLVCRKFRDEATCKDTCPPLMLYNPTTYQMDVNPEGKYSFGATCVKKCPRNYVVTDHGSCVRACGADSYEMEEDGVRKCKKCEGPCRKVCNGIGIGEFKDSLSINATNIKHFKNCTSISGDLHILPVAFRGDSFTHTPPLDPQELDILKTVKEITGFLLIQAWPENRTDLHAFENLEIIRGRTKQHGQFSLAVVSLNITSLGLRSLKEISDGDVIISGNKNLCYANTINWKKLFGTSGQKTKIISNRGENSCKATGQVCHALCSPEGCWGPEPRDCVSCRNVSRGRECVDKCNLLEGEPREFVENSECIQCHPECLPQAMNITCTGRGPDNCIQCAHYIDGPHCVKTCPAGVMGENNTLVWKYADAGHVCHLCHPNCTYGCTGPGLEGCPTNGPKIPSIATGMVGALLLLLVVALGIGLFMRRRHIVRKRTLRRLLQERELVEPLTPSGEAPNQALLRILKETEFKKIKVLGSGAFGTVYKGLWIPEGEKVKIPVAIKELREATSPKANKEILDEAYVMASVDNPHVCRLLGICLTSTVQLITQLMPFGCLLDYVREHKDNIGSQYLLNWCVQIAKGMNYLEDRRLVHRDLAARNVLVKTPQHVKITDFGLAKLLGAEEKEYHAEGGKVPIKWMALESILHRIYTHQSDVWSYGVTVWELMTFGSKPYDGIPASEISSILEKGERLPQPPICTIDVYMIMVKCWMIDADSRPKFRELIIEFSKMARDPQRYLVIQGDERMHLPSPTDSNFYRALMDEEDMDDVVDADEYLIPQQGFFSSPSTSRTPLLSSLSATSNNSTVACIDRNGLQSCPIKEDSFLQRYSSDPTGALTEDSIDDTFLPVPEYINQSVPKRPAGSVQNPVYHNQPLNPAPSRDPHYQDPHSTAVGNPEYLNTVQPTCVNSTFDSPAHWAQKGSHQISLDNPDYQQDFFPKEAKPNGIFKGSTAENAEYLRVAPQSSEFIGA

Cytotoxicity assay [2] = assay type: cell-based; conditions: human
Cytotoxicity assay [3] = assay type: cell-based; conditions: human; remark: listed apart in the source
Cytotoxicity assay [4] = assay type: cell-based; conditions: human, NCI-H460 large cell lung carcinoma cells
Procedure, shortened: (§1)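 Cells were exposed continuously to the test compound for 72 h, then stained with sulforhodamine B. IC50 was the concentration that reduced staining by 50% relative to untreated controls. Positive controls were run alongside. MCF-7 came from a cancer-centre stock, NCI-H460 from ATCC, and SF-268 from the NCI Developmental Therapeutics Program.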

Cytotoxicity assay [5] = assay type: cell-based; conditions: human, SF-268 astrocytoma cells
Procedure, shortened: as §1

Cytotoxicity assay [6] = assay type: cell-based; conditions: human, MCF-7 breast carcinoma cells
Procedure, shortened: as §1

A549 (adenocarcinoma) = conditions: A549 human cell line; cited from earlier work
[7] = tested on: HepG2 (hepatocellular carcinoma); conditions: HepG2 human cell line; cited from earlier work
[8] = tested on: epidermal growth factor receptor (EGFR); conditions: cell-free ELISA assay; cited from earlier work
[9] = tested on: vascular endothelial growth factor receptor-1/fms-like tyrosine kinase-1 (VEGFR-1/Flt-1); conditions: cell-free ELISA assay; cited from earlier work
[10] = tested on: human epidermal growth factor receptor-2 (HER2/ErbB-2); conditions: cell-free ELISA assay; cited from earlier work

In the case of Sch 52901 [Sch 52900 (5)], the IC50 [1] is reported as > 10 µM.
In the case of `CC[C@@]12SS[C@]3(C(=O)N1C)[C@@H](O)[C@]1(C45c6ccccc6N[C@@H]4N4C(=O)[C@@]6(CC)SS[C@@]4(C(=O)N6C)[C@H]5O)c4ccccc4N[C@@H]1N3C2=O` (some centres unmarked) [Verticillin H (1), verticillin H], the IC50 [1] is reported as > 10 µM and the IC50 (EGFR tyrosine kinase) is reported as > 10 µM.
In the case of `COC(=O)[C@H]1[C@@H](O)[C@@]2(O)c3c(OC)cc(O[C@@H]4O[C@@H]([C@H](O)CO)CO[C@H]4OC)cc3O[C@@]2(c2ccc(OC)cc2)[C@@H]1c1ccccc1` [Silvestrol], the IC50 (Cytotoxicity assay [2]) is reported as 0.01 µM and the IC50 (Cytotoxicity assay [3]) is reported as 0.01 µM.
With `CN1C(=O)[C@]23SS[C@@]1(C)C(=O)N2[C@H]1Nc2ccccc2[C@@]1([C@@]12c4ccccc4N[C@@H]1N1C(=O)[C@@]4(C)SS[C@]1(C(=O)N4C)[C@H]2O)[C@@H]3O` [Verticillin A (3), verticillin A] the “NF-κB assay activity (in words)” value [1] was “sub-micromolar range”, the IC50 [1] was 0.1 µM and the IC50 (EGFR tyrosine kinase) was > 10 µM.
In the case of `CC[C@@]1(O)C(=O)OCc2c1cc1n(c2=O)Cc2cc3ccccc3nc2-1` [Camptothecin], the IC50 at 72 h (Cytotoxicity assay [4]) is reported as 0.01 µM, the IC50 at 72 h (Cytotoxicity assay [5]) is reported as 0.01 µM and the IC50 at 72 h (Cytotoxicity assay [6]) is reported as 0.13 µM.
With `CC(O)[C@@]12SS[C@]3(C(=O)N1C)[C@@H](O)[C@]1([C@@]45c6ccccc6N[C@@H]4N4C(=O)[C@]6(C)SS[C@]4(C(=O)N6C)[C@H]5O)c4ccccc4N[C@@H]1N3C2=O` (some centres unmarked) [Sch 52901 (2), Sch 52900] the “NF-κB assay activity (in words)” value [1] was “sub-micromolar range” and the IC50 [1] was 0.5 µM.
In the case of `CC[C@@]12SS[C@]3(C(=O)N1C)[C@@H](O)C1(C45c6ccccc6N[C@@H]4N4C(=O)[C@]6([C@@H](C)O)SS[C@]4(C(=O)N6C)[C@H]5O)c4ccccc4N[C@@H]1N3C2=O` (some centres unmarked) [Gliocladicillin C (4), gliocladicillin C], the IC50 [1] is listed as > 10 µM, the IC50 (EGFR tyrosine kinase) is listed as > 10 µM and the “Cytotoxic activity on A549” value (A549 (adenocarcinoma)) is listed as “high cytotoxic activity”. For the same compound, the “Cytotoxic activity on HepG2” value [7] was “high cytotoxic activity”.
In the case of `CN1C(=O)[C@@]23C[C@]4([C@]56C[C@@]78SS[C@@](C)(C(=O)N7[C@H]5Nc5ccccc56)N(C)C8=O)c5ccccc5N[C@@H]4N2C(=O)[C@]1(C)SS3` [11,11′-Dideoxyverticillin], the “Tyrosine kinase inhibitory activity, EGFR” value [8] is listed as “nM range”, the “Tyrosine kinase inhibitory activity, VEGFR-1/Flt-1” value [9] is listed as “nM range” and the “Tyrosine kinase inhibitory activity, HER2/ErbB-2” value [10] is listed as “µM range”.
